How the values were obtained:
[1] = system: LNCaP, 22RV1 and LNCaP-ENZR cells; experiment: Viability screen of 197 compounds in PCa cells; assay type: cell-based; settings: 20 μmol/L, 72 h, 22RV1, LNCaP-ENZR cells
[2] = system: 22RV1 orthotopic xenografts; experiment: 22RV1 orthotopic xenografts; assay type: in vivo, BALB/c-nude mice; settings: LLU-206 25 mg/kg i.v.; ENZ 10 mg/kg p.o.
How it was run: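 Mice aged 6–8 weeks carried 22RV1 tumours implanted orthotopically in the prostate. Tumour growth was followed by bioluminescence imaging and analysed as average fluorescence values, n = 6 per group. Relative tumour weight was recorded at the end. Paraffin-embedded tumours were H&E-stained and stained for Ki-67 by IHC; Ki-67 and necrotic area were quantified by image analysis. Data are mean ± SEM, one-way ANOVA with Tukey.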

LNCaP-ENZR xenografts = experiment: LNCaP-ENZR subcutaneous xenografts; assay type: in vivo, NOD-SCID mice; settings: LLU-206 10, 25 mg/kg via tail vein; ENZ 10 mg/kg by gavage

SMILES	anti-PCa activity / inhibition of proliferation in the viability screen [1]	growth of 22RV1 orthotopic xenografts [2]	antitumor activity in LNCaP-ENZR xenografts (tumor volume, tumor weight, serum PSA) (LNCaP-ENZR xenografts)
CC(O)c1cc(C(=O)N[C@@H](C)Cn2ccc(-c3ccc(C#N)c(Cl)c3)n2)[nH]n1 (stereo partly shown) [ODM-201, darolutamide]	no significant inhibition		
CNC(=O)c1ccc(N2C(=S)N(c3ccc(C#N)c(C(F)(F)F)c3)C(=O)C2(C)C)cc1F [ENZ, Enzalutamide]		exhibited resistance	completely resistant
CNC(=O)c1ccc(N2C(=S)N(c3cnc(C#N)c(C(F)(F)F)c3)C(=O)C23CCC3)cc1F [ARN-509, apalutamide]	no significant inhibition		
